Legend:
Bacillus subtilis [1] = assay type: functional
Bacillus subtilis [2] = assay: microbe, parasite or virus in culture; assay type: functional, organism-based; conditions: read-out: I50
physchem [3] = conditions: octanol/water
physchem [4] = conditions: octanol/water, pH 7.2
physchem [5] = assay: physchem
Bacillus subtilis [6] = assay: Inhibitory activity on germination of Bacillus subtilis PCI219 spores was determined; No inhibition at 2.5e-3M; assay type: functional, organism-based
In short: (§1)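 Unheated B. subtilis PCI219 spores (about 2.2×10^8 cells per mL) were incubated with the test compound in 0.1 mM L-alanine germinant and 0.05 M phosphate buffer, pH 7.2, at 37 °C. Germination was followed as the decrease in absorbance at 650 nm. The rate was taken as the slope of the steepest linear portion and compared with an inhibitor-free control.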

Bacillus subtilis [7] = assay: Inhibitory activity on germination of Bacillus subtilis PCI219 spores was determined at 2 x 10E-4 M; assay type: functional
In short: as §1

Bacillus subtilis [8] = assay: Inhibitory activity on germination of Bacillus subtilis PCI219 spores was determined; No inhibition at 5*10e-2 M; assay type: functional, organism-based
In short: as §1

| SMILES | Log 1/I50 (Bacillus subtilis [1]) | IC50 (Bacillus subtilis [2]) [mM] | logP (physchem [3]) | logD (physchem [4]) | pKa (physchem [5]) | I50 (Bacillus subtilis [6]) | inhibition at 200 µM (Bacillus subtilis [7]) [%] | I50 (Bacillus subtilis [8]) |
| --- | --- | --- | --- | --- | --- | --- | --- | --- |
| CCc1ccc(O)cc1 | 2.8 1/M | 1.6 | 2.26 | 2.26 | 10 |  |  |  |
| NC(Cc1ccc(O)cc1)C(=O)O (stereo not given) |  |  |  |  |  | No inhibition |  |  |
| CC(C)Cc1ccc(O)cc1 | 3.52 1/M | 0.302 | 3.4 | 3.4 | 10.2 |  |  |  |
| CC(C)(C)c1ccccc1O | 4.46 1/M | 0.0345 |  |  | 11.3 |  |  |  |
| O=Cc1ccccc1O | 2.42 1/M | 3.78 |  |  | 8.3 |  |  |  |
| Cc1cc(C)c(O)c(C)c1 | 2.85 1/M | 1.4 | 2.86 | 2.86 | 10.9 |  |  |  |
| CC(C)(C)c1ccc(O)cc1 |  | 0.302 |  |  |  |  |  |  |
| CC(C)c1ccc(O)cc1 | 3.17 1/M | 0.674 | 2.86 | 2.86 | 10.1 |  |  |  |
| CC(C)c1ccccc1O | 3.57 1/M | 0.268 | 2.88 | 2.88 | 10.4 |  |  |  |
| Oc1c(Cl)cc(Cl)cc1Cl |  | 0.13 |  |  |  |  |  |  |
| Oc1c(Cl)cc(Cl)c(Cl)c1Cl | 3.57 1/M | 0.269 | 4.1 | 2.59 | 5.7 |  |  |  |
| CCc1ccccc1O | 3.31 1/M | 0.493 | 2.47 | 2.47 | 10.2 |  |  |  |
| CC(C)Cc1ccccc1O | 3.62 1/M | 0.242 | 3.27 | 3.27 | 10.5 |  |  |  |
| Oc1ccc(Br)cc1 |  | 0.717 |  |  |  |  |  |  |
| Oc1ccc(-c2ccccc2)cc1 | 3.89 1/M | 0.129 | 3.2 | 3.2 | 9.5 |  |  |  |
| Oc1ccc(Cl)cc1Cl [2,4-DICHLOROPHENOL] | 3.62 1/M | 0.242 | 3.14 | 3.06 |  |  |  |  |
| Oc1ccccc1Cl [2-CHLOROPHENOL] | 3.25 1/M | 0.562 |  | 2.13 | 8.5 |  |  |  |
| Oc1ccccc1-c1ccccc1 [2-PHENYLPHENOL] | 3.55 1/M | 0.28 | 3.09 | 3.09 | 9.9 |  |  |  |
| Nc1cccc(O)c1 [3-AMINOPHENOL] | 1.35 1/M | 44.7 | 0.16 | 0.16 | 9.9 |  |  |  |
| O=Cc1ccc(O)cc1 [4-HYDROXYBENZALDEHYDE] | 1.7 1/M | 20 | 1.37 | 1.22 | 7.6 |  |  |  |
| CCCCCCCCCC(=O)O [DECANOIC ACID] | 2.22 1/M | 6.03 | 3.92 | 1.62 |  |  |  |  |
| CCCCCCCCCCCC(=O)O [DODECANOATE] | 2.7 1/M | 1.98 | 4.92 | 2.62 | 4.9 |  |  |  |
| COc1ccccc1O [GUAIACOL] | 2.2 1/M | 6.31 | 1.33 | 1.33 | 9.9 |  |  |  |
| CCCCCCC(=O)O [HEPTANOATE] | 0.82 1/M | 151 | 2.42 | 0.12 | 4.9 |  |  |  |
| Oc1c(Cl)cc(Cl)c(Cl)c1Cc1c(O)c(Cl)cc(Cl)c1Cl [HEXACHLOROPHENE] | 3.7 1/M | 0.198 | 7.54 | 5.54 | 5 |  |  |  |
| CCCCC/C=C\C/C=C\CCCCCCCC(=O)O [LINOLEIC ACID] |  |  |  |  |  |  | 34.6 |  |

| SMILES | Log 1/I50 (Bacillus subtilis [1]) | IC50 (Bacillus subtilis [2]) [mM] | logP (physchem [3]) | logD (physchem [4]) | pKa (physchem [5]) | I50 (Bacillus subtilis [6]) | inhibition at 200 µM (Bacillus subtilis [7]) [%] | I50 (Bacillus subtilis [8]) |
| --- | --- | --- | --- | --- | --- | --- | --- | --- |
| CC/C=C\C/C=C\C/C=C\CCCCCCCC(=O)O [LINOLENIC ACID] |  |  |  |  |  |  | 32 |  |
| Cc1cccc(O)c1 [METACRESOL] | 2.7 1/M | 2.01 | 1.97 | 1.97 | 10.1 |  |  |  |
| COC(=O)c1ccccc1O [METHYL SALICYLATE] | 3 1/M | 1.03 | 2.46 | 2.46 | 10.2 |  |  |  |
| COC(=O)c1ccc(O)cc1 [METHYLPARABEN] | 2.7 1/M | 2.01 |  |  |  |  |  |  |
| CCCCCCCCCCCCCC(=O)O [MYRISTIC ACID] |  |  |  |  |  |  | 21 |  |
| O=[N+]([O-])c1ccccc1O [NITROPHENOLATE] | 2.5 1/M | 3.15 | 1.77 | 1.47 | 7.2 |  |  |  |
| CCCCCCCCC(=O)O [NONANOATE] | 2.05 1/M | 8.9 | 3.42 | 1.12 | 4.9 |  |  |  |
| CCCCCCCC(=O)O [OCTANOIC ACID] | 1.27 1/M | 53.5 | 2.92 | 0.62 |  |  |  |  |
| CCCCCCCC/C=C\CCCCCCCC(=O)O [OLEIC ACID] |  |  |  |  |  |  | 30.2 |  |
| Cc1cc(O)cc(O)c1 [ORCINOL] | 1.77 1/M | 16.8 |  |  | 9.3 |  |  |  |
| Cc1ccccc1O [ORTHOCRESOL] | 2.89 1/M | 1.3 | 1.98 | 1.98 | 10.3 |  |  |  |
| O=[N+]([O-])c1ccc(O)cc1 [P-NITROPHENOL] | 2.17 1/M | 6.83 |  | 1.61 | 7.1 |  |  |  |
| CCCCCCCCCCCCCCCC(=O)O [PALMITIC ACID] |  |  |  |  |  |  | 17.3 |  |
| Oc1ccc(Cl)cc1 [PARACHLOROPHENOL] | 3.1 1/M | 0.797 |  |  | 9.4 |  |  |  |
| Oc1c(Cl)c(Cl)c(Cl)c(Cl)c1Cl [PENTACHLOROPHENOL] | 3.46 1/M | 0.346 |  |  | 5 |  |  |  |
| Oc1ccccc1 [PHENOL] |  | 1.5 |  |  |  |  |  |  |
| Nc1ccccc1O [QUESTIOMYCIN B] | 1.52 1/M | 29.9 | 0.57 | 0.57 | 9.7 |  |  |  |
| Oc1cccc(O)c1 [RESORCINOL] | 2.42 1/M | 3.83 | 0.78 | 0.78 | 9.4 |  |  |  |
| O=C(O)c1ccccc1O [SALICYLIC ACID] |  |  | 2.24 |  |  |  |  | No inhibition |
| CCCCCCCCCCCCCCCCCC(=O)O [STEARIC ACID] |  |  |  |  |  |  | 14.2 |  |
| Cc1ccc(C(C)C)c(O)c1 [THYMOL] | 3.31 1/M | 0.494 |  |  | 10.7 |  |  |  |
| Oc1cc(Cl)c(Cl)cc1Cl [TRICLOFENOL] | 3.89 1/M | 0.128 | 3.72 | 3.31 |  |  |  |  |
| CCCCCCCCCCCCC(=O)O [TRIDECANOATE] | 3.12 1/M | 0.75 | 5.42 | 3.12 | 4.9 |  |  |  |
| CCCCCCCCCCC(=O)O [UNDECANOATE] | 2.35 1/M | 4.47 | 4.42 | 2.12 | 4.9 |  |  |  |
| Cc1ccc(O)cc1 [p-CRESOL] | 2.44 1/M | 3.64 |  | 1.94 |  |  |  |  |

Reference: ChEMBL document CHEMBL1122024, “Quantitative structure-inhibitory activity relationships of phenols and fatty acids for Bacillus subtilis spore germination” (J Med Chem, 1982)
